Consider 18 compounds from ChEMBL document CHEMBL1157684, “2-Thienyl-4-furyl-6-aryl pyridine derivatives: synthesis, topoisomerase I and II inhibitory activity, cytotoxicity, and structure-activity relationship study” (Bioorg Med Chem, 2010).

One experiment deals with MCF7. Nature of the experiment: Cytotoxicity against human MCF7 cells after 4 days by ELISA reader assay. It counts as functional, cell-based. The following applies: MCF7, 96 h. The method, boiled down: (§1)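 Cells grown per supplier, seeded at 2–4 × 10⁴ per well, left overnight in medium with 10% FBS at 37 °C under 5% CO₂, then exposed to compounds. WST (cell counting kit-8) reagent added for a further 4 h, absorbance read at 450 nm. IC50 from four-parameter logistic fit; mean ± S.D. of three experiments, each in triplicate.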

Experiment [1] deals with T1, DNA topoisomerase 1 (Homo sapiens) (UniProt P11387).
T1 sequence (whole entry): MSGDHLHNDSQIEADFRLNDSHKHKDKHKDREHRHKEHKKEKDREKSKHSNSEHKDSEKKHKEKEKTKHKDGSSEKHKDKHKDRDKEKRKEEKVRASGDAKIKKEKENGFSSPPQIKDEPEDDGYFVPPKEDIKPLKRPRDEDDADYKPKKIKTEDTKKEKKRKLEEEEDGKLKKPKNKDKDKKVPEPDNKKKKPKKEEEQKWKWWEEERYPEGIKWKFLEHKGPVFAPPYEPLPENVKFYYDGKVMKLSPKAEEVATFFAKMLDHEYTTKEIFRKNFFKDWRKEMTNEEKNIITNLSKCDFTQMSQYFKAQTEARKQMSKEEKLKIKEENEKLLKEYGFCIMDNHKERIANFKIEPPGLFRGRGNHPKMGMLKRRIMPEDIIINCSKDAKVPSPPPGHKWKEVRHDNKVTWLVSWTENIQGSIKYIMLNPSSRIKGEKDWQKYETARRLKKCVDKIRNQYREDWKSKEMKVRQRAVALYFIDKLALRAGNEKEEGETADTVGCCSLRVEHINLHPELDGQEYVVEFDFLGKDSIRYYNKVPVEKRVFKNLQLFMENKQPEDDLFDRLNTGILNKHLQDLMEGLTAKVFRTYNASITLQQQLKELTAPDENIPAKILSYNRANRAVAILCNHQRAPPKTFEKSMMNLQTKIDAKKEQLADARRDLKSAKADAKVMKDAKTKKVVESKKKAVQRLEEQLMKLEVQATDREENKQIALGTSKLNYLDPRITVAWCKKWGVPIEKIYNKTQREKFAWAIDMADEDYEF
Nature of the experiment: Inhibition of human recombinant DNA topoisomerase 1-mediated relaxation of supercoiled pBR322 DNA at 100 uM after 30 mins by agarose gel electrophoresis. The method in brief: (§2)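 Recombinant human topo I (0.4 units) with 100 ng supercoiled pBR322, 30 min at 37 °C in 10 mM Tris–HCl pH 7.9, 150 mM NaCl, 0.1% BSA, 1 mM spermidine, 5% glycerol. Compounds from 20 mM DMSO stock. Products run on 1% agarose in TAE, 15 V for 7 h, ethidium-stained, bands quantified under UV.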

The target of experiment [2] is DNA topoisomerase 2-alpha (Homo sapiens) (UniProt P11388). Nature of the experiment: Inhibition of human DNA topoisomerase 2alpha-mediated relaxation of supercoiled pBR322 DNA at 20 uM after 30 mins by agarose gel electrophoresis. The method in brief:
(§3)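 Human topo IIα (1 unit) with 200 ng supercoiled pBR322, 30 min at 30 °C in 10 mM Tris–HCl pH 7.9, 50 mM NaCl, 50 mM KCl, 5 mM MgCl2, 1 mM EDTA, 1 mM ATP plus BSA. Products run on 1% agarose in TAE at 25 V for 4 h, ethidium-stained, supercoiled DNA quantified under UV.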

For experiment [3] the target is unchanged. Nature of the experiment: Inhibition of human DNA topoisomerase 2alpha-mediated relaxation of supercoiled pBR322 DNA at 100 uM after 30 mins by agarose gel electrophoresis. The method, boiled down:
as §3

In the next experiment the test system is HCT-15. Nature of the experiment: Cytotoxicity against human HCT15 cells after 4 days by ELISA reader assay. It is filed as functional, cell-based. The conditions noted are these: HCT-15, 96 h. The method in brief:
as §1

The next experiment has as its system HeLa. Nature of the experiment: Cytotoxicity against human HeLa cells after 4 days by ELISA reader assay. It counts as functional, cell-based. The following applies: 96 h. The method, boiled down: as §1
The test system of a further experiment is DU-145. Nature of the experiment: Cytotoxicity against human DU145 cells after 4 days by ELISA reader assay. It counts as functional, cell-based. The conditions noted are these: DU-145, 96 h. The method, boiled down:
as §1

In experiment [4] the target is T1, DNA topoisomerase 1 (Homo sapiens). Nature of the experiment: Inhibition of human recombinant DNA topoisomerase 1-mediated relaxation of supercoiled pBR322 DNA at 20 uM after 30 mins by agarose gel electrophoresis. The method in brief:
as §2

The subject of a further experiment is K562. Nature of the experiment: Cytotoxicity against human K562 cells after 4 days by ELISA reader assay. It counts as functional, cell-based. The conditions noted are these: K562, 96 h. The method in brief:
as §1

Where a name gives a salt, the structure may show the parent alone. Active and inactive are the calls of the source. The calls are words filed in the database; no cut-off is given here. Where only a bound is given, the exact number is not on record here.

Sequence of DNA topoisomerase 2-alpha (Homo sapiens) (P11388 whole entry): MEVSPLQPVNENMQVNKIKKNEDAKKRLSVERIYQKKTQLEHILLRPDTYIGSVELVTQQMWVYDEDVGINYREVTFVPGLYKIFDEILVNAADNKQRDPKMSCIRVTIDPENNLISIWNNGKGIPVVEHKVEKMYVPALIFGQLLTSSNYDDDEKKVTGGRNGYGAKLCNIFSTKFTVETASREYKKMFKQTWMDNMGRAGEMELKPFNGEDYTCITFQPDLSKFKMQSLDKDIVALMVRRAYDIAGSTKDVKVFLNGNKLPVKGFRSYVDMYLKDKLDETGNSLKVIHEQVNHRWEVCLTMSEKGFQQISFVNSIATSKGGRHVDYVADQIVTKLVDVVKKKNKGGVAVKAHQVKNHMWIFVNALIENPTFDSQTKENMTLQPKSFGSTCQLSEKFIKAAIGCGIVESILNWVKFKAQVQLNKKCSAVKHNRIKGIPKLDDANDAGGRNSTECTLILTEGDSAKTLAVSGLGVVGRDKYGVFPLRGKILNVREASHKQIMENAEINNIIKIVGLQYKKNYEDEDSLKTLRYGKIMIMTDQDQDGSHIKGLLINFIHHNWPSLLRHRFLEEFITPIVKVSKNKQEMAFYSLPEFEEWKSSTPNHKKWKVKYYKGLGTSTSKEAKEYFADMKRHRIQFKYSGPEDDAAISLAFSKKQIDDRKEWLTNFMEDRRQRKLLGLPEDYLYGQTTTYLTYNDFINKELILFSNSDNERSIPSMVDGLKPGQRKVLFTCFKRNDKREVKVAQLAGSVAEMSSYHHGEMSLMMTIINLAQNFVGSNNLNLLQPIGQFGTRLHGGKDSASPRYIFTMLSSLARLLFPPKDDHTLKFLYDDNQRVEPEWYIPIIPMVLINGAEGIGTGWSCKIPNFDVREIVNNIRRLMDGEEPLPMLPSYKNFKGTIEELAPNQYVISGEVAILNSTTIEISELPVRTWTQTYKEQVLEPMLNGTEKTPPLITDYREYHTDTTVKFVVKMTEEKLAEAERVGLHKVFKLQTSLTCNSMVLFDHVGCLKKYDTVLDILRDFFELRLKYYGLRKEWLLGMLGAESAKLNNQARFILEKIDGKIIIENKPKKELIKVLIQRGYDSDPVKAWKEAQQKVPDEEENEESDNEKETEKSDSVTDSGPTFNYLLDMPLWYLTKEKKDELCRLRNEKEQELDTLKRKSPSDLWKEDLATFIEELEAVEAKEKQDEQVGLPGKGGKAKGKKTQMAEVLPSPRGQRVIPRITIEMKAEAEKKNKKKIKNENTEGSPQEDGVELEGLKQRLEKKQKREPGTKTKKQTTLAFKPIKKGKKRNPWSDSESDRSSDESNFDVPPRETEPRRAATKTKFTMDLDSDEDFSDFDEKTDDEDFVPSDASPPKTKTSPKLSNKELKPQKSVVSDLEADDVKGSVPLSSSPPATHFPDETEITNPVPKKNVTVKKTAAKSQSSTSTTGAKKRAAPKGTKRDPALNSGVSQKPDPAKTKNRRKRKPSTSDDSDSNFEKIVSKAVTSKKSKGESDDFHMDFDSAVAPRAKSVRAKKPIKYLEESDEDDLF

What is called IC50 is the midpoint of a concentration-inhibition curve. Low readings indicate greater potency, high ones weaker potency. What is called inhibition is the change of the read-out against control, counted positive when it falls. With `Clc1ccc(-c2cc(-c3ccco3)cc(-c3ccc(Cl)s3)n2)cc1`, the IC50 with MCF7 turned out to be 1.52 µM; with HCT-15, 1.08 µM; in the experiment on HeLa, 17 µM; with DU-145, 14.8 µM; in the experiment on K562, 10.5 µM. The inhibition in [1] was found to be 53.1%; in [2], 48.4%; in experiment [3] it was 53.3%; in experiment [4], 42.9%.

Consider `Clc1ccc(-c2cc(-c3ccc(Cl)o3)cc(-c3ccc(Cl)s3)n2)cc1`, for which the IC50 in the experiment on MCF7 came out at 12.6 µM; in the experiment with HCT-15, 25.3 µM; in the experiment with HeLa, 25.1 µM; in the experiment with DU-145, 23 µM; in the experiment on K562 it was 19.3 µM. The inhibition in [1] is 2.2%; in experiment [2], 42.7%; in experiment [3], 59.8%. Also, the inhibition entry in [4] is “inactive”.

`Clc1ccc(-c2cc(-c3ccoc3)cc(-c3ccco3)n2)s1`: the IC50 with MCF7 amounted to 4.74 µM; in the experiment on HCT-15, 1.28 µM; in the experiment with HeLa it was 22.7 µM; in the experiment with DU-145, 17.2 µM; in the experiment on K562, 16.2 µM. Moreover, the inhibition in [1] came to 9.6%; in experiment [2], 48.6%; in experiment [3], 49.1%. The inhibition entry in experiment [4] is “inactive”.

As for `Cc1ccsc1-c1cc(-c2ccco2)cc(-c2ccc(Cl)cc2)n1`, the IC50 in the experiment on MCF7 was 0.89 µM; in the experiment with HCT-15, 0.71 µM; in the experiment on HeLa, 24.5 µM; in the experiment on DU-145 it was 26.7 µM; in the experiment with K562, 20.7 µM. Further, the inhibition in experiment [1] amounted to 1%; in experiment [2], 17.8%; in experiment [3], 56.3%. In addition, the inhibition result in experiment [4] is “inactive”.

On to `Clc1ccc(-c2cc(-c3ccoc3)cc(-c3ccccn3)n2)s1`, for which the IC50 came out at 3.36 µM in the experiment on MCF7; 1.27 µM in the experiment on HCT-15; 21.6 µM with HeLa; 20.5 µM in the experiment with DU-145; 20 µM in the experiment with K562. Further, the inhibition in [1] is 3.1%; in experiment [2], 38.9%; in [3] it was 49.6%. Besides, the inhibition entry in experiment [4] is “inactive”.

For `COc1cc([C@@H]2c3cc4c(cc3[C@@H](O[C@@H]3O[C@@H]5CO[C@@H](C)O[C@H]5[C@H](O)[C@H]3O)[C@H]3COC(=O)[C@H]23)OCO4)cc(OC)c1O` [ETOPOSIDE], the IC50 came out at 1.89 µM in the experiment with MCF7; 1.09 µM in the experiment with HCT-15; 1.29 µM in the experiment on HeLa; 1.3 µM with DU-145; 2.41 µM in the experiment with K562. The compound also had an inhibition in [2] of 28.9%.

On to `Cc1ccsc1-c1cc(-c2ccco2)cc(-c2ccccc2Cl)n1`, for which the IC50 in the experiment on MCF7 is 14.2 µM; in the experiment with HCT-15 it was 0.54 µM; in the experiment on HeLa, 24 µM; in the experiment with DU-145, 29.9 µM; in the experiment with K562, 25.4 µM. Also, the inhibition was found to be 2% in experiment [1], 3.5% in experiment [2] and 33.2% in experiment [3]. The inhibition entry in [4] is “inactive”.

In the case of `Cc1ccccc1-c1cc(-c2ccoc2)cc(-c2ccc(Cl)s2)n1`, the IC50 in the experiment with MCF7 was 1.43 µM; in the experiment on HCT-15 it was 0.99 µM; in the experiment on HeLa, 19 µM; in the experiment with DU-145 it was 18.5 µM; in the experiment on K562 it was 12.3 µM. Besides, the inhibition in experiment [1] came out at 4.6%; in experiment [2], 49.2%; in experiment [3], 60.7%. In addition, the inhibition result in experiment [4] was “inactive”.

As to `Cc1ccsc1-c1cc(-c2ccc(Cl)o2)cc(-c2cccc(Cl)c2)n1`, the IC50 with MCF7 worked out at 18.8 µM; in the experiment on HCT-15, 26.4 µM; in the experiment on HeLa, 24.8 µM; with DU-145, 20.5 µM; in the experiment with K562, 13.4 µM. Also, the inhibition in experiment [1] was determined as 5.9%; in experiment [2], 35.7%; in experiment [3], 51.5%. The inhibition entry in experiment [4] was “inactive”.

With `COc1cccc2c1C(=O)c1c(O)c3c(c(O)c1C2=O)C[C@@](O)(C(=O)CO)C[C@@H]3O[C@H]1C[C@H](N)[C@H](O)[C@H](C)O1` [DOXORUBICIN HYDROCHLORIDE], the IC50 in the experiment on HCT-15 turned out to be 2.12 µM; in the experiment on DU-145, 1.5 µM; with K562 it was 2.5 µM.

Regarding `Clc1ccc(-c2cc(-c3ccoc3)cc(-c3cccnc3)n2)s1`, the IC50 in the experiment with MCF7 worked out at 3.48 µM; in the experiment on HCT-15, 0.72 µM; with HeLa, 20 µM; in the experiment on DU-145 it was 18.5 µM; with K562 it was 18.7 µM. Also, the inhibition came to 2% in experiment [1], 40.9% in experiment [2] and 60.8% in experiment [3]. Moreover, the inhibition result in [4] is “inactive”.

As to `Cc1ccsc1-c1cc(-c2ccc(Cl)o2)cc(-c2ccc(Cl)cc2)n1`, the IC50 in the experiment on MCF7 turned out to be 15.3 µM; in the experiment with HCT-15, 30.3 µM; in the experiment on HeLa, 29.3 µM; in the experiment with DU-145, 21.9 µM; in the experiment with K562, 15.6 µM. Besides, the inhibition in [1] is 5.1%; in experiment [2], 40.4%; in experiment [3], 59.8%. Also, the inhibition result in experiment [4] was “inactive”.

In the case of `Cc1ccsc1-c1cc(-c2ccoc2)cc(-c2ccco2)n1`, the half-inhibitory concentration (IC50) with MCF7 is 18.2 µM; in the experiment with HCT-15 it was 0.64 µM; in the experiment on HeLa, 30.5 µM; in the experiment with DU-145, 30.4 µM; in the experiment with K562 it was 23.3 µM. The inhibition stood at 5.4% in [1], 36.4% in experiment [2] and 59.9% in experiment [3]. Moreover, the inhibition entry in experiment [4] was “inactive”.

Consider `Cc1ccsc1-c1cc(-c2ccoc2)cc(-c2ccc(Cl)cc2)n1`, for which the IC50 was 20.3 µM in the experiment with MCF7; 2.99 µM in the experiment on HCT-15; 17.4 µM in the experiment on HeLa; 20.1 µM with DU-145; 19.6 µM in the experiment on K562. Further, the inhibition in experiment [1] was determined as 85.9%; in [2] it was 8.1%; in experiment [3] it was 33.8%; in [4], 10.6%.

For the compound `Cc1ccsc1-c1cc(-c2ccc(Cl)o2)cc(-c2ccco2)n1`, the IC50 in the experiment with MCF7 worked out at 5.57 µM; in the experiment with HCT-15, 26.3 µM; in the experiment on HeLa it was 22.2 µM; in the experiment on DU-145, 27.3 µM; in the experiment on K562 it was 10.6 µM. Besides, the inhibition is 7.8% in experiment [1], 30.7% in experiment [2] and 61.1% in experiment [3]. Moreover, the inhibition entry in experiment [4] was “inactive”.

As to `Cc1cccc(-c2cc(-c3ccoc3)cc(-c3ccc(Cl)s3)n2)c1`, the IC50 in the experiment on MCF7 was determined as 3.99 µM; with HCT-15 it was 0.88 µM; in the experiment on HeLa, 23.6 µM; in the experiment on DU-145, 20.3 µM; in the experiment on K562, 13.7 µM. Moreover, the inhibition in experiment [1] was 2.6%; in experiment [2] it was 37.6%; in [3], 50.2%. Also, the inhibition result in experiment [4] was “inactive”.

For the compound `Clc1ccc(-c2cc(-c3ccco3)nc(-c3ccc(Cl)s3)c2)o1`, the IC50 is 16.9 µM with MCF7; greater than 50 µM in the experiment with HCT-15; greater than 50 µM in the experiment on HeLa; 27.7 µM in the experiment on DU-145; 22.5 µM in the experiment with K562. Further, the inhibition in experiment [1] stood at 23.1%; in [2], 39.9%; in experiment [3], 53.8%. In experiment [4], the inhibition entry was “inactive”.

On to `CC[C@@]1(O)C(=O)OCc2c1cc1n(c2=O)Cc2cc3ccccc3nc2-1` [CAMPTOTHECIN], for which the IC50 in the experiment on MCF7 was 0.06 µM; with HCT-15, 0.76 µM; in the experiment with DU-145 it was 0.66 µM.
